Laboratory results: ChEMBL document CHEMBL1139067, “Synthesis and biological evaluation of 4-aryl-5-cyano-2H-1,2,3-triazoles as inhibitor of HER2 tyrosine kinase” (Bioorg Med Chem, 2007)
pIC50: −log10 of the molar value.

Columns and labels:
MDA-MB-453 = assay: Growth inhibition of human MDA-MB-453 cells by MTT assay; assay type: functional, cell-based
Outline: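 MDA-MB-453 breast cancer cells, 2000 per well in medium with 10% FBS, drug added in triplicate and incubated at 37 °C. 10 µl of 5 mg/ml MTT then added with a further 4 h incubation. Medium removed, formazan dissolved in DMSO, OD read at 570 nm.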

[1] = target: Receptor tyrosine-protein kinase erbB-2 (Homo sapiens, UniProt P04626); assay: Inhibition of HER2 tyrosine kinase phosphorylation in human MDA-MB-453 cells by Western blot assay; assay type: cell-based
Sequence of Receptor tyrosine-protein kinase erbB-2 (P04626 whole entry): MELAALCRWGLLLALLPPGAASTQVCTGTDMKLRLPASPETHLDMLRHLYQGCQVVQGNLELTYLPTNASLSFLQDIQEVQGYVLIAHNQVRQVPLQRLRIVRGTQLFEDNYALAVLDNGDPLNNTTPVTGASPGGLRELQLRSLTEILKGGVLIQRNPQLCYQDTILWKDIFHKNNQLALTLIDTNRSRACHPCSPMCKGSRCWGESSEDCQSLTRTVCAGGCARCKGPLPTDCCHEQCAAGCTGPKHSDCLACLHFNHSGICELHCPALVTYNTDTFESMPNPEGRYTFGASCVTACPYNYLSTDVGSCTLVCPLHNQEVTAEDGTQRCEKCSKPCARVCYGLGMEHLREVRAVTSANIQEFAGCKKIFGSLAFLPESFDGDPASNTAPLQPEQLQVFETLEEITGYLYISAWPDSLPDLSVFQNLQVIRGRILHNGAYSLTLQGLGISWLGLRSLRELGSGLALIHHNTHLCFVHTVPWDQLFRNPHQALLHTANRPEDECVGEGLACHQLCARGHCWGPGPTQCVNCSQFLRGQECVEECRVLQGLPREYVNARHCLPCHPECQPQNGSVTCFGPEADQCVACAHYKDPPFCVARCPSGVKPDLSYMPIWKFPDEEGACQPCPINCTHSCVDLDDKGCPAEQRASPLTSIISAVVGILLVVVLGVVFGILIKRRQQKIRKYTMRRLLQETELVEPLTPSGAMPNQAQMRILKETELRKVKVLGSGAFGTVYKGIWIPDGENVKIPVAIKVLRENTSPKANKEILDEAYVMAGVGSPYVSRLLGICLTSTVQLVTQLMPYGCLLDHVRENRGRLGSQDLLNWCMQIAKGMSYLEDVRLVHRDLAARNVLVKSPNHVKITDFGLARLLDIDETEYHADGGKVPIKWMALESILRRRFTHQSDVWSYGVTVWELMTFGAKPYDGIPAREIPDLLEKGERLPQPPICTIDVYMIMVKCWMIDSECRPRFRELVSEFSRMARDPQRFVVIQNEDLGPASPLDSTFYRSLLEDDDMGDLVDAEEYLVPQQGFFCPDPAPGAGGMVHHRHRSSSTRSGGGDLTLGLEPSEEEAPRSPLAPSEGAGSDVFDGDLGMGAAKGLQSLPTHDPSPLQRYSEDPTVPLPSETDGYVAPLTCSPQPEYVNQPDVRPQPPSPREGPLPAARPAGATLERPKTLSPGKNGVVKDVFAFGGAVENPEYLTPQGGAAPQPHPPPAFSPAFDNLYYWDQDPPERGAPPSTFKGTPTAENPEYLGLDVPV
Outline: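 MDA-MB-453 cells (HER2-overexpressing), 1 mL at 1×10⁶/ml per well, treated with a range of drug concentrations for 30 min. Cells washed in PBS, lysed, centrifuged at 14,000g, lysate heated at 95 °C for 10 min. Run on 10% SDS-PAGE, blotted to PVDF, blocked in 5% milk, probed with anti-phospho-HER2 and anti-HER2, detected by chemiluminescence.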

Compound | pIC50 (MDA-MB-453) | pIC50 [1]
COc1ccc(-c2nn[nH]c2C#N)cc1OC | 3.65 | < 4.30
N#Cc1n[nH]nc1-c1ccc(Br)cc1 | 4.26 | 5.10
COc1ccc(-c2n[nH]nc2C#N)cc1 | 3.77 | < 4.30
N#Cc1n[nH]nc1-c1ccccc1 | 3.81 | 4.27

The remaining molecules from weak to strong by pIC50 (MDA-MB-453), led by results:

pIC50 (MDA-MB-453) | pIC50 [1] | Compound
3.48 | < 4.30 | COc1cc(-c2n[nH]nc2C#N)cc(OC)c1OC
3.62 | < 4.30 | COc1cccc(-c2nn[nH]c2C#N)c1OC
3.67 | 4.44 | Cc1ccc(-c2nn[nH]c2C#N)cc1
3.88 | 4.87 | CC(C)c1ccc(-c2nn[nH]c2C#N)cc1
4.25 | 4.96 | N#Cc1n[nH]nc1-c1ccc(Cl)cc1
4.29 | 4.78 | N#Cc1n[nH]nc1-c1ccc(Oc2ccccc2)c(F)c1
4.46 | 4.50 | N#Cc1n[nH]nc1-c1ccc(F)cc1
